Assay results taken from ChEMBL document CHEMBL1151869, “Discovery of novel 3,6-disubstituted 2-pyridinecarboxamide derivatives as GK activators” (Bioorg Med Chem Lett, 2009).
pEC50: −log10 of the molar value. The source made the active and inactive calls. No cut-off for these calls is given here.

Key:
[1] = AUC (0 to infinity) in rat at 3 mg/kg, po; assay type: ADME, organism-based; design: dose 3 mg/kg, route oral, time infinity; conditions: plasma
[2] = AUC (0 to infinity) in rat at 1 mg/kg, iv; assay type: ADME, organism-based; design: dose 1 mg/kg, route intravenous, time infinity; conditions: plasma
[3] = Plasma clearance in rat at 1 mg/kg, iv; assay type: ADME, organism-based; design: dose 1 mg/kg, route intravenous
Rattus norvegicus [4] = test: Reduction in plasma glucose level in overnight fasted Wistar rat at 30 mg/kg, po treated after 30 mins of glucose challenge measured after 1 to 3 hrs by oral glucose tolerance test; assay type: functional, organism-based; design: dose 30 mg/kg
How it was run: (§1)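 Nine-week-old male Wistar rats, fasted overnight, given oral dose (30 mpk) or vehicle (0.5% methylcellulose), then an oral glucose challenge (2 g/kg) 30 min later. Blood glucose read just before the challenge and at 30, 60, 90, 120, 150 and 210 min after; AUC taken from the glucose time course.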

[5] = Oral bioavailability in rat at 3 mg/kg, po; assay type: ADME, organism-based; conditions: in vivo
[6] = Hepatic availability in rat hepatocytes; assay type: ADME, cell-based, Hepatocyte
[7] = Volume of distribution at steady state in rat at 1 mg/kg, iv; assay type: ADME, organism-based; design: dose 1 mg/kg, route intravenous; conditions: in vivo, read-out: Vdss
Rattus norvegicus [8] = test: Reduction in glucose AUC in overnight fasted Wistar rat at 30 mg/kg, po treated after 30 mins of glucose challenge measured after 3.5 hrs by oral glucose tolerance test; assay type: functional, organism-based; design: dose 30 mg/kg; how it was run: as §1
[9] = Half life in rat at 1 mg/kg, iv; assay type: ADME, organism-based; design: dose 1 mg/kg, route intravenous; conditions: in vivo
Hexokinase-4 = molecular target: T1, Hexokinase-4 (Homo sapiens, UniProt P35557); test: Activation of glucokinase
T1 sequence (P35557 whole entry): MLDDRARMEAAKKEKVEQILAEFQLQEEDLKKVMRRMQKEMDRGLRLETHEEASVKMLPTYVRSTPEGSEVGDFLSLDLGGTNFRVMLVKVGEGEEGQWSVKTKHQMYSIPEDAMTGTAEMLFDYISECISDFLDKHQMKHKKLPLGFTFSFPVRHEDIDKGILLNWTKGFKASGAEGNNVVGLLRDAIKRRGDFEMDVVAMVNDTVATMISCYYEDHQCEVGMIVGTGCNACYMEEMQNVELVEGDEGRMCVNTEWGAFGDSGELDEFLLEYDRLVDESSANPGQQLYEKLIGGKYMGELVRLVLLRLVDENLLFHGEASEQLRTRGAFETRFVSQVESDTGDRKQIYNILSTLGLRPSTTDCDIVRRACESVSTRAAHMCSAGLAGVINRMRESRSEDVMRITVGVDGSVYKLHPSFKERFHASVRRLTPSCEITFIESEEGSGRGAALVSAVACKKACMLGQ

With `O=C(Nc1nccs1)c1nc(Sc2nnc[nH]2)ccc1Sc1ccc(F)cc1` the AUC(0-inf) [1] was 3.3 µM·h, the AUC(0-inf) [2] was 4.9 µM·h and the clearance [3] was 8.8 mL/min/kg. The Activity (Rattus norvegicus [4]) was “Active”, the bioavailability [5] was 23% and the Fh [6] was 100%. For the same compound, the Vd [7] was 0.5 L/kg, the Activity (Rattus norvegicus [8]) was “Active” and the half-life [9] was 240 min.

Work on `O=C(Nc1nccs1)c1nc(Sc2nnc[nH]2)ccc1Sc1cccc(F)c1` yielded a pEC50 (Hexokinase-4) of 7.40 and a Fh [6] of 89%.

With `COc1cccc(Sc2ccc(Sc3nnc[nH]3)nc2C(=O)Nc2nccs2)c1` the pEC50 (Hexokinase-4) was 6.80.

For `O=C(Nc1nccs1)c1nc(Sc2nnc[nH]2)ccc1Sc1ccccc1F`, the pEC50 (Hexokinase-4) was 7.24 and the Fh [6] was 71%.

With `COc1ccc(Sc2ccc(Sc3nnc[nH]3)nc2C(=O)Nc2nccs2)cc1` the pEC50 (Hexokinase-4) was 6.92 and the Fh [6] was 35%.

For `Cn1cnnc1Sc1ccc(Sc2ccc(F)cc2)c(C(=O)Nc2nccs2)n1`, the pEC50 (Hexokinase-4) was 6.92.

`Cc1cccc(Sc2ccc(Sc3nnc[nH]3)nc2C(=O)Nc2nccs2)c1` showed a pEC50 (Hexokinase-4) of 7.00 and a Fh [6] of 69%.

`O=C(Nc1nccs1)c1nc(Sc2nnc[nH]2)ccc1Sc1ccccc1` gave a pEC50 (Hexokinase-4) of 7.42 and a Fh [6] of 77%.

`Cc1csc(NC(=O)c2nc(Sc3nncn3C)ccc2Sc2ccc(F)cc2)n1` gave a pEC50 (Hexokinase-4) of 6.60.

With `O=C(Nc1nccs1)c1nc(Sc2nnc[nH]2)ccc1Sc1ccc(C(F)(F)F)cc1` the pEC50 (Hexokinase-4) was 6.80.

Work on `Cc1csc(NC(=O)c2cc(Sc3nncn3C)ccc2Sc2ccc(F)cc2)n1` yielded a pEC50 (Hexokinase-4) of 6.01.
